Active and inactive are the calls of the source.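 Rule for the calls: active = duplicate-averaged activation above buffer control mean plus 5 SD of those controls; inactive = the rest.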

This assay can be described thus: thallium flux activation in parental CHO cells, counter-screen for KCNQ1 potentiator project (AID 493006).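 For activation: fluorescence ratio of max minus min over baseline after K+ and Tl+ depolarization.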 To be noted: parental CHO-K1 cells, FluxOR thallium flux, at 10 µM; active compounds read high. Summed up: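 Benchmarks – buffer and R-L3 controls · Assay system – untransfected host CHO-K1 cells with FluxOR thallium dye · Measure – fluorescence change ratio scaled 0% buffer, 100% R-L3 · Technique – kinetic thallium-flux fluorescence · Timing – overnight 37 °C plating, 90 min RT dye, 20 min compound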
Regarding `O=C(Nc1nnc(-c2ccc(Cl)cc2)o1)c1ccccc1Br`, the activation was 228% (active).

`CC(=O)c1ccc(OCc2cc(C(=O)N(C)Cc3nc4c(C)cccc4[nH]3)no2)cc1`: the result was inactive.

With `Cc1cc(C)c2nc(NC(=O)c3cc(C)on3)sc2c1`, the activation is 174% (active).

For `O=C(NC(=S)NC1CCCCC1)c1ccc(F)cc1`, the result was inactive.

On to `O=c1cc(N2CCc3ccccc32)[nH]c(=O)n1Cc1ccc(F)cc1`, for which the result was inactive.

Regarding `S=c1nc(Cc2ccc(Cl)cc2)[nH]c2ccccc12`, the activation was 372% (active).

`Cc1sc2nc(C(C)C)nc(SCC(=O)N3c4ccccc4CC3C)c2c1C` (stereo not drawn): the activation is 164% (active).

For `Cc1sc(NC(=O)c2ccccc2)c(C(c2ccc(Cl)cc2)N2CCN(CCO)CC2)c1C` (stereo not drawn), the outcome was inactive.

With `O=C(COC(=O)c1ccccc1)Nc1ccccc1N1CCOCC1`, the outcome was inactive.

In the case of `S=c1[nH]c2ccc(Cl)cc2s1`, the activation is 614% (active).

Turning to `COc1ccc(CCC(=O)NCCOc2ccc(C)cc2)cc1`, the outcome was inactive.

Consider `COc1cc(NS(=O)(=O)c2ccc(NC(=S)NC(=O)c3sc4cc(F)ccc4c3Cl)cc2)nc(OC)n1`, for which the activation is 144% (active).

Take `CCOC(=O)C1CCCN(C(=O)C2CCN(S(=O)(=O)c3ccc4ccccc4c3)CC2)C1` (stereo not drawn): the outcome was inactive.

In the case of `CCc1ccc(NC(=O)C(=O)NNC(=O)c2cccc(OC)c2)cc1`, the activation was 269% (active).

For `O=C(O)c1ccccc1C(=O)NNc1ccc(Cl)cc1`, the result was inactive.

`CCC(C)[C@H](N)c1nnc(SCC(=O)Nc2cccc(Cl)c2)o1` (stereo partly drawn): the activation is 210% (active).

Take `Cn1c(=O)nc2n(Cc3ccccc3)c3ccccc3cc-2c1=O`: the outcome was inactive.

In the case of `CSc1nsc(SCC(=O)Nc2ccccc2)n1`, the result was inactive.

The values are drawn from PubChem BioAssay.
